Shown are actives, neighbours in structure and some others; about 1.9% of the full set was active somewhere.
MIN6 prolif-1 = MIN6 beta-cell proliferation induction | MIN6 cells proliferation, ATPlite luminescence, 48 h; cells starved in 0.2% serum; 100% = growth in 10% serum | proliferation, % at 10 µM | 330,000 compounds, 0.29% hits | AID 2380;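 active = compounds whose signal lies at least 3.5 SD above the mean of all wells on their plate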
Rce1 inhib = yeast Ras-converting enzyme inhibition; calls only; yeast membranes, quenched prenylated peptide cleavage fluorescence; Q03530; 290,000 compounds, 0.27% hits;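 active = fall in fluorescence gain of 50% or more versus controls, with final raw signal at or below 3038400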
Yeast superoxide = lowers age-related superoxide in aged yeast cells. S. cerevisiae aged cells, superoxide DHE fluorescence; stronger effect = lower value. superoxide response (% of plate mean), % at 10 µM. 330,000 compounds, 0.18% hits;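 active = superoxide response under a set limit, about three screen SD below normal, cut at about 65% in these data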;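 note: yeast aged for seven days with compound at 30 °C before DHE staining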
V-ATPase pHluor = regulators of yeast V-ATPase proton transport. S. cerevisiae, pHLuorin cytosolic pH fluorescence. response, % at 10 µM. 350,000 compounds, 0.37% hits. AID 504577; in the data active = response mostly above about 7.3%, no sharp cut-off; inactive = mostly below about 5.4%; note: actives read high
proKLK7 act = activators of human kallikrein-7 zymogen | 370,000 compounds, 0.9% hits | purified proKLK7, EDANS-DABCYL substrate fluorescence; 100% is mature enzyme control, 0% vehicle | P49862 | activation, % at 7 µM;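 active = activation above the mean of all tested compounds plus 3 SD, computed per campaign excluding outliers beyond control limits, cut at about 13% in these data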
Target sequence (P49862 whole entry, looked up): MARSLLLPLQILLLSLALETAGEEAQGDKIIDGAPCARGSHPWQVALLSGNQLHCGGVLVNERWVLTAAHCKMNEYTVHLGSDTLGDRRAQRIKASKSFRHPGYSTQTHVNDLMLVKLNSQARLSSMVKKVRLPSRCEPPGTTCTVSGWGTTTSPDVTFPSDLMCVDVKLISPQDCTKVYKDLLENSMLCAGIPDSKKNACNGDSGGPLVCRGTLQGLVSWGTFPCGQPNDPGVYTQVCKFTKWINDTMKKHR
T cell modulator = modulates CD8 T cell binding to vesicles | 2C CD8+ T cell-vesicle binding, flow cytometry; stronger effect = lower value | response (vesicle binding), % at 7 µM | 330,000 compounds, 0.068% hits | AID 2052;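 active = response, share of CD8 T cells binding vesicles, and their 90th percentile fluorescence all below set limits, cut at about 80% in these data, passing the limit was not always enough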;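 note: values below 100% mean blocked vesicle binding to the CD8+ T cells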
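Benchmarks: naked versus QL9-loaded vesicles / Assay system: purified 2C TCR transgenic mouse naive CD8+ T cells / Technique: high-throughput flow cytometry with anti-B7-1 and anti-CD8 staining / Timing: Cell–vesicle co-incubation 1.5 h at 37 °C, staining 20 min on ice / Read-out: percent CD8+ FL2 mean versus row control / Probe or stimulus: QL9-loaded Drosophila micro-vesicles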
MIN6 prolif-2 = confirmation of inducers of beta-cell replication in MIN6 cells; shares compounds with MIN6 prolif-1; MIN6 beta-cell proliferation, ATPlite luminescence, 48 h; cells kept in 0.2% serum; scaled between 0.2% and 10% serum; proliferation increase, % at 50 µM; 920 tested, under 10 active; AID 463095;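 active = proliferation increase above 40% at any of the four tested concentrations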
Hits are given with their value; . = inactive; ? = inconclusive; / = no result shown.

SMILES	MIN6 prolif-1	Rce1 inhib	Yeast superoxide	V-ATPase pHluor	proKLK7 act	T cell modulator	MIN6 prolif-2
C=CCN(c1ccccc1OC)S(=O)(=O)c1cccc(C(=O)OCC(=O)c2c(N)n(C)c(=O)n(C)c2=O)c1	/	/	/	.	.	/	/
COc1ccc(CC(=O)NCCS(=O)(=O)N2CCN(c3ccccc3)CC2)cc1	11.3	.	.	.	.	.	.
CN(CC(=O)Nc1ccccc1C(F)(F)F)C(=O)C1CCN(C(=O)c2ccc(Cl)cc2)CC1	.	.	.	.	.	.	/
CCOC(=O)[C@]12CCCC=C1N(Cc1ccc3c(c1)OCO3)C(=O)[C@H](CC(=O)NCC13CC4CC(CC(C4)C1)C3)C2	/	/	/	/	.	/	/
N#Cc1nc(-c2ccco2)oc1NCc1ccccc1Cl	4.6	.	.	.	.	.	.
CC(=O)Nc1nc(Cn2nnc(-c3ccc4c(c3)OCO4)n2)nc(N(C)C)n1	8.8	.	.	.	.	.	.
COc1ccccc1Nc1nc(C)nc2c1oc1ccccc12	10.2	.	.	.	.	.	.
O/N=C/c1cn(-c2ccccc2)nc1-c1ccc2c(c1)OCCO2	7.1	.	.	.	.	.	.
CCN(CC)C(=O)Oc1cc(COC)nc(-c2ccccc2)n1	5.3	.	.	.	.	.	.
COC(=O)C1=C(C)N(C)C(=NCc2cccc(C(F)(F)F)c2)NC1c1ccc(Cl)cc1 (configuration not stated)	/	/	/	/	.	/	/
CC(C)c1nc2oc3c(NCc4ccccn4)ncnc3c2c2c1COC(C)(C)C2	7.4	/	.	.	.	.	.
O=c1cc(Cl)nc2ccccn12	/	/	/	.	.	/	/
CCc1ccc(N(CC(=O)NC2CC2)S(=O)(=O)c2ccc(C)cc2)cc1	.	.	.	.	.	.	/
CCOC(=O)c1c(C)n(C)c2ccc(OC(=O)c3ccco3)cc12	.	.	.	.	.	.	/
CCn1c(C)nc2cc(C(=O)N/N=C/c3ccc(OC)cc3)ccc21	7.8	.	.	.	.	.	.
O=C(NC1CCCCC1)NS(=O)(=O)c1ccc2c(c1)CCC2	/	/	/	.	.	/	/
COCC(C)n1c(SCC(=O)N2CC(=O)Nc3ccccc32)nc2ccccc2c1=O (configuration not stated)	10.9	/	.	.	.	.	.
CCn1c(=O)[nH]c(=O)c2c(N)c(C(=O)c3cc(F)ccc3F)sc21	9.1	.	.	.	.	.	.
Cc1ccc(S(=O)(=O)NCCC(=O)NNc2c(F)c(F)cc(F)c2F)cc1	.	/	.	.	.	.	/
C=CCNC(=O)c1onc(CSc2ccccc2CC)c1C(=O)O	12.0	.	.	.	.	.	.
OC1CCCN(Cc2cccc3ccccc23)C1 (configuration not stated)	.	/	.	.	.	.	/
O=C(O)c1ccc(-c2nc(-c3ccccc3)c(-c3cccs3)[nH]2)cc1	.	?	.	.	.	.	/
CCCCn1c(SCC(=O)Nc2sc3c(c2C(N)=O)CCC3)nnc1-c1ccccc1	8.3	.	.	.	.	.	.
O=C(CSc1n[nH]c(=O)n1-c1ccc2c(c1)OCCO2)Nc1ccccc1	4.9	.	.	.	.	.	.
COC(=O)[C@]12C[C@H](CC(=O)NCCC(C)C)C(=O)N(Cc3ccco3)C1=C[C@H](C(C)(C)C)O[C@@H]2C	/	/	/	/	.	/	/
SMILES	MIN6 prolif-1	Rce1 inhib	Yeast superoxide	V-ATPase pHluor	proKLK7 act	T cell modulator	MIN6 prolif-2
CC1CCCCN1C(=O)COC(=O)c1cc([N+](=O)[O-])ccc1N (configuration not stated)	14.7	.	.	.	.	.	.
COc1cc2c(cc1OC)C1=C(C#N)CCC(=NC(=O)c3ccco3)N1CC2	9.8	.	.	.	.	.	.
CCOC(=O)C1=C(C)N(CCCC(=O)O)C(=O)NC1c1ccccc1Cl (configuration not stated)	.	.	.	/	.	.	/
CCOc1ccccc1CNC(=O)CNC(=O)c1cccs1	17	.	.	.	/	.	.
CC1(C)CC(=O)C(C(c2ccc(F)cc2)C2C(=O)CC(C)(C)CC2=O)C(=O)C1	.	.	.	.	.	.	/
CCC(=O)c1cn(CC(=O)Nc2cccc(OC)c2)c2ccccc12	.	.	.	.	.	.	/
Cc1cc(C)nc(SCC(=O)NNC(=O)c2cccs2)n1	.	.	.	.	.	.	/

Assay outcomes deposited in PubChem by several laboratories.
